ChEMBL document CHEMBL5058577, “EUbOPEN Chemogenomics Library 2 (Multiplex)” (2022)

Test system: Fibroblast
Test: Multiplex assay against human fibroblast
Format: toxicity, cell-based
Outline: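 At seeding, live cells were stained with Hoechst33342, BioTracker Green Microtubule Cytoskeleton Dye, MitoTracker Red and Annexin V Alexa Fluor 680. After compound addition they were imaged on a CQ1 microscope at 37°C and 5% CO2, and CellPathfinder machine-learning gating sorted them into Hoechst high-intensity objects or normal cells, with normal cells further split into healthy, pyknosed or fragmented nuclei and pyknosed cells into mitotic or apoptotic. Tubulin, mitochondrial-mass and membrane-permeability phenotypes are given as per cents of cells with healthy nuclei.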

[1] = 12 h, 1 µM, compound concentration 1 uM, replicate 1
[2] = 12 h, 1 µM, compound concentration 1 uM, replicate 2
[3] = 12 h, 10 µM, compound concentration 10 uM, replicate 1
[4] = 12 h, 10 µM, compound concentration 10 uM, replicate 2
[5] = 24 h, 1 µM, compound concentration 1 uM, replicate 1
[6] = 24 h, 1 µM, compound concentration 1 uM, replicate 2
[7] = 24 h, 10 µM, compound concentration 10 uM, replicate 1
[8] = 24 h, 10 µM, compound concentration 10 uM, replicate 2
[9] = 48 h, 1 µM, compound concentration 1 uM, replicate 1
[10] = 48 h, 1 µM, compound concentration 1 uM, replicate 2
[11] = 48 h, 10 µM, compound concentration 10 uM, replicate 1
[12] = 48 h, 10 µM, compound concentration 10 uM, replicate 2

## Cc1ccc(OCC(O)C(C)NC(C)C)c2c1CCC2.Cl (stereo not drawn)
[1]
  Population Apoptotic (%): 36%
  Population Fragmented Nuclei (%): 10%
  Population Healthy Nuclei (%): 68%
  Population Hoechst High Intensity Objects (%): 0%
  Population Membrane Permeable-Phenotype (%): 0%
  Population Mitochondria Different-Phenotype (%): 3%
  Population Mitotic Cells (%): 63%
  Population Normal (%): 99%
  Population Pyknosed Nuclei (%): 20%
  Population Tubulin-Different-Phenotype (%): 26%
  Total Cell Count: 159
[2]
  Population Apoptotic (%): 28%
  Population Fragmented Nuclei (%): 17%
  Population Healthy Nuclei (%): 55%
  Population Hoechst High Intensity Objects (%): 9%
  Population Membrane Permeable-Phenotype (%): 4%
  Population Mitochondria Different-Phenotype (%): 7%
  Population Mitotic Cells (%): 71%
  Population Normal (%): 90%
  Population Pyknosed Nuclei (%): 27%
  Population Tubulin-Different-Phenotype (%): 50%
  Total Cell Count: 210
[3]
  Population Apoptotic (%): 47%
  Population Fragmented Nuclei (%): 39%
  Population Healthy Nuclei (%): 47%
  Population Hoechst High Intensity Objects (%): 1%
  Population Membrane Permeable-Phenotype (%): 0%
  Population Mitochondria Different-Phenotype (%): 12%
  Population Mitotic Cells (%): 52%
  Population Normal (%): 98%
  Population Pyknosed Nuclei (%): 12%
  Population Tubulin-Different-Phenotype (%): 52%
  Total Cell Count: 138
[4]
  Population Apoptotic (%): 25%
  Population Fragmented Nuclei (%): 33%
  Population Healthy Nuclei (%): 50%
  Population Hoechst High Intensity Objects (%): 2%
  Population Membrane Permeable-Phenotype (%): 7%
  Population Mitochondria Different-Phenotype (%): 17%
  Population Mitotic Cells (%): 74%
  Population Normal (%): 97%
  Population Pyknosed Nuclei (%): 16%
  Population Tubulin-Different-Phenotype (%): 54%
  Total Cell Count: 168
[5]
  Population Apoptotic (%): 57%
  Population Fragmented Nuclei (%): 11%
  Population Healthy Nuclei (%): 74%
  Population Hoechst High Intensity Objects (%): 0%
  Population Membrane Permeable-Phenotype (%): 4%
  Population Mitochondria Different-Phenotype (%): 5%
  Population Mitotic Cells (%): 42%
  Population Normal (%): 100%
  Population Pyknosed Nuclei (%): 13%
  Population Tubulin-Different-Phenotype (%): 30%
  Total Cell Count: 154
[6]
  Population Apoptotic (%): 20%
  Population Fragmented Nuclei (%): 27%
  Population Healthy Nuclei (%): 46%
  Population Hoechst High Intensity Objects (%): 15%
  Population Membrane Permeable-Phenotype (%): 1%
  Population Mitochondria Different-Phenotype (%): 8%
  Population Mitotic Cells (%): 80%
  Population Normal (%): 84%
  Population Pyknosed Nuclei (%): 26%
  Population Tubulin-Different-Phenotype (%): 52%
  Total Cell Count: 201
[7]
  Population Apoptotic (%): 35%
  Population Fragmented Nuclei (%): 39%
  Population Healthy Nuclei (%): 49%
  Population Hoechst High Intensity Objects (%): 1%
  Population Membrane Permeable-Phenotype (%): 1%
  Population Mitochondria Different-Phenotype (%): 13%
  Population Mitotic Cells (%): 64%
  Population Normal (%): 98%
  Population Pyknosed Nuclei (%): 11%
  Population Tubulin-Different-Phenotype (%): 63%
  Total Cell Count: 151
[8]
  Population Apoptotic (%): 36%
  Population Fragmented Nuclei (%): 35%
  Population Healthy Nuclei (%): 50%
  Population Hoechst High Intensity Objects (%): 5%
  Population Membrane Permeable-Phenotype (%): 4%
  Population Mitochondria Different-Phenotype (%): 14%
  Population Mitotic Cells (%): 63%
  Population Normal (%): 94%
  Population Pyknosed Nuclei (%): 13%
  Population Tubulin-Different-Phenotype (%): 65%
  Total Cell Count: 168
[9]
  Population Apoptotic (%): 64%
  Population Fragmented Nuclei (%): 16%
  Population Healthy Nuclei (%): 71%
  Population Hoechst High Intensity Objects (%): 4%
  Population Membrane Permeable-Phenotype (%): 0%
  Population Mitochondria Different-Phenotype (%): 1%
  Population Mitotic Cells (%): 35%
  Population Normal (%): 95%
  Population Pyknosed Nuclei (%): 11%
  Population Tubulin-Different-Phenotype (%): 23%
  Total Cell Count: 155
[10]
  Population Apoptotic (%): 34%
  Population Fragmented Nuclei (%): 37%
  Population Healthy Nuclei (%): 42%
  Population Hoechst High Intensity Objects (%): 11%
  Population Membrane Permeable-Phenotype (%): 5%
  Population Mitochondria Different-Phenotype (%): 8%
  Population Mitotic Cells (%): 65%
  Population Normal (%): 88%
  Population Pyknosed Nuclei (%): 20%
  Population Tubulin-Different-Phenotype (%): 60%
  Total Cell Count: 196
[11]
  Population Apoptotic (%): 71%
  Population Fragmented Nuclei (%): 35%
  Population Healthy Nuclei (%): 50%
  Population Hoechst High Intensity Objects (%): 1%
  Population Membrane Permeable-Phenotype (%): 0%
  Population Mitochondria Different-Phenotype (%): 9%
  Population Mitotic Cells (%): 28%
  Population Normal (%): 98%
  Population Pyknosed Nuclei (%): 13%
  Population Tubulin-Different-Phenotype (%): 68%
  Total Cell Count: 155
[12]
  Population Apoptotic (%): 60%
  Population Fragmented Nuclei (%): 39%
  Population Hoechst High Intensity Objects (%): 7%
  Population Membrane Permeable-Phenotype (%): 5%
  Population Mitochondria Different-Phenotype (%): 10%
  Population Mitotic Cells (%): 40%
  Population Normal (%): 92%
  Population Pyknosed Nuclei (%): 10%
  Population Tubulin-Different-Phenotype (%): 63%
  Total Cell Count: 157

## C[C@H](NC(=O)CNC(=O)c1cccc(Cl)c1)c1ccccc1
[1]
  Population Apoptotic (%): 50%
  Population Fragmented Nuclei (%): 18%
  Population Healthy Nuclei (%): 71%
  Population Hoechst High Intensity Objects (%): 0%
  Population Membrane Permeable-Phenotype (%): 0%
  Population Mitochondria Different-Phenotype (%): 4%
  Population Mitotic Cells (%): 50%
  Population Normal (%): 100%
  Population Pyknosed Nuclei (%): 10%
  Population Tubulin-Different-Phenotype (%): 17%
  Total Cell Count: 94
[2]
  Population Apoptotic (%): 44%
  Population Fragmented Nuclei (%): 28%
  Population Healthy Nuclei (%): 53%
  Population Hoechst High Intensity Objects (%): 3%
  Population Membrane Permeable-Phenotype (%): 6%
  Population Mitochondria Different-Phenotype (%): 2%
  Population Mitotic Cells (%): 56%
  Population Normal (%): 96%
  Population Pyknosed Nuclei (%): 18%
  Population Tubulin-Different-Phenotype (%): 41%
  Total Cell Count: 140
[3]
  Population Apoptotic (%): 48%
  Population Fragmented Nuclei (%): 15%
  Population Healthy Nuclei (%): 58%
  Population Hoechst High Intensity Objects (%): 2%
  Population Membrane Permeable-Phenotype (%): 0%
  Population Mitochondria Different-Phenotype (%): 8%
  Population Mitotic Cells (%): 51%
  Population Normal (%): 97%
  Population Pyknosed Nuclei (%): 26%
  Population Tubulin-Different-Phenotype (%): 35%
  Total Cell Count: 106
[4]
  Population Apoptotic (%): 43%
  Population Fragmented Nuclei (%): 31%
  Population Healthy Nuclei (%): 43%
  Population Hoechst High Intensity Objects (%): 1%
  Population Membrane Permeable-Phenotype (%): 13%
  Population Mitochondria Different-Phenotype (%): 3%
  Population Mitotic Cells (%): 56%
  Population Normal (%): 98%
  Population Pyknosed Nuclei (%): 24%
  Population Tubulin-Different-Phenotype (%): 54%
  Total Cell Count: 124
[5]
  Population Apoptotic (%): 43%
  Population Fragmented Nuclei (%): 17%
  Population Healthy Nuclei (%): 65%
  Population Hoechst High Intensity Objects (%): 1%
  Population Membrane Permeable-Phenotype (%): 1%
  Population Mitochondria Different-Phenotype (%): 3%
  Population Mitotic Cells (%): 56%
  Population Normal (%): 98%
  Population Pyknosed Nuclei (%): 17%
  Population Tubulin-Different-Phenotype (%): 25%
  Total Cell Count: 93
[6]
  Population Apoptotic (%): 33%
  Population Fragmented Nuclei (%): 30%
  Population Healthy Nuclei (%): 50%
  Population Hoechst High Intensity Objects (%): 3%
  Population Membrane Permeable-Phenotype (%): 8%
  Population Mitochondria Different-Phenotype (%): 4%
  Population Mitotic Cells (%): 66%
  Population Normal (%): 96%
  Population Pyknosed Nuclei (%): 19%
  Population Tubulin-Different-Phenotype (%): 42%
  Total Cell Count: 145
[7]
  Population Apoptotic (%): 52%
  Population Fragmented Nuclei (%): 14%
  Population Healthy Nuclei (%): 61%
  Population Hoechst High Intensity Objects (%): 2%
  Population Membrane Permeable-Phenotype (%): 1%
  Population Mitochondria Different-Phenotype (%): 3%
  Population Mitotic Cells (%): 48%
  Population Normal (%): 97%
  Population Pyknosed Nuclei (%): 24%
  Population Tubulin-Different-Phenotype (%): 45%
  Total Cell Count: 107
[8]
  Population Apoptotic (%): 56%
  Population Fragmented Nuclei (%): 33%
  Population Healthy Nuclei (%): 45%
  Population Hoechst High Intensity Objects (%): 5%
  Population Membrane Permeable-Phenotype (%): 5%
  Population Mitochondria Different-Phenotype (%): 7%
  Population Mitotic Cells (%): 43%
  Population Normal (%): 94%
  Population Pyknosed Nuclei (%): 20%
  Population Tubulin-Different-Phenotype (%): 64%
  Total Cell Count: 118
[9]
  Population Apoptotic (%): 33%
  Population Fragmented Nuclei (%): 20%
  Population Healthy Nuclei (%): 67%
  Population Hoechst High Intensity Objects (%): 1%
  Population Membrane Permeable-Phenotype (%): 0%
  Population Mitochondria Different-Phenotype (%): 0%
  Population Mitotic Cells (%): 66%
  Population Normal (%): 98%
  Population Pyknosed Nuclei (%): 12%
  Population Tubulin-Different-Phenotype (%): 26%
  Total Cell Count: 95
[10]
  Population Apoptotic (%): 40%
  Population Fragmented Nuclei (%): 29%
  Population Healthy Nuclei (%): 52%
  Population Hoechst High Intensity Objects (%): 3%
  Population Membrane Permeable-Phenotype (%): 4%
  Population Mitochondria Different-Phenotype (%): 2%
  Population Mitotic Cells (%): 60%
  Population Normal (%): 96%
  Population Pyknosed Nuclei (%): 17%
  Population Tubulin-Different-Phenotype (%): 44%
  Total Cell Count: 147
[11]
  Population Apoptotic (%): 68%
  Population Fragmented Nuclei (%): 15%
  Population Healthy Nuclei (%): 56%
  Population Hoechst High Intensity Objects (%): 7%
  Population Membrane Permeable-Phenotype (%): 1%
  Population Mitochondria Different-Phenotype (%): 15%
  Population Mitotic Cells (%): 31%
  Population Normal (%): 92%
  Population Pyknosed Nuclei (%): 27%
  Population Tubulin-Different-Phenotype (%): 50%
  Total Cell Count: 112
[12]
  Population Apoptotic (%): 69%
  Population Fragmented Nuclei (%): 38%
  Population Healthy Nuclei (%): 50%
  Population Hoechst High Intensity Objects (%): 4%
  Population Membrane Permeable-Phenotype (%): 6%
  Population Mitochondria Different-Phenotype (%): 5%
  Population Mitotic Cells (%): 30%
  Population Normal (%): 95%
  Population Pyknosed Nuclei (%): 11%
  Population Tubulin-Different-Phenotype (%): 67%
  Total Cell Count: 121
